# Measured values from different studies.
# Target: MAP/microtubule affinity-regulating kinase 4 (MARK4, Homo sapiens, UniProt Q96L34)
# One construct used (Q96L34 1-752): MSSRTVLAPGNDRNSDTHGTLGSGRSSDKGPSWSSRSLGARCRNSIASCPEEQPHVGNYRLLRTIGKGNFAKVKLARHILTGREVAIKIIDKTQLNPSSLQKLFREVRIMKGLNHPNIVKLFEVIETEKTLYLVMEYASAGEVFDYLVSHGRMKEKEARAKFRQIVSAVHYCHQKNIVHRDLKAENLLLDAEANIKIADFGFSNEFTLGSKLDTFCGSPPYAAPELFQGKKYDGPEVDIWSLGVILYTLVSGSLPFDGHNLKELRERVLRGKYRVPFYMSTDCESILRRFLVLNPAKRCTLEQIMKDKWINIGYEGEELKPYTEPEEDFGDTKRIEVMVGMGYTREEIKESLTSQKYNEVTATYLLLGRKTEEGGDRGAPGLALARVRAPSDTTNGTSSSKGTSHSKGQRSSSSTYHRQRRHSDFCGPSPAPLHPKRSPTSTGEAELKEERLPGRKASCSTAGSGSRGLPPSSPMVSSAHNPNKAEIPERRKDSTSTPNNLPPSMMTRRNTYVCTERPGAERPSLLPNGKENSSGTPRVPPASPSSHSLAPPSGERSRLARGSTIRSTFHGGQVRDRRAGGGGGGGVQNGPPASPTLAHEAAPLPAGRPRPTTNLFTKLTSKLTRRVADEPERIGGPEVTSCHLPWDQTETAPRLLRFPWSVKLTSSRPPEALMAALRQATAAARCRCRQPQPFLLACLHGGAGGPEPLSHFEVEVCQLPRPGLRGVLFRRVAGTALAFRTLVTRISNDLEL
SMILES,read-out,action,technique,concentration,endpoint,value
Cn1cncc1[C@@](O)(COc1ccc(C#N)cc1-c1ccc(OC(F)(F)F)cc1)c1ccc(C#N)cc1,cell-free assay,,competition with immobilised ligand,1 µM,remaining binding,100%
O=c1[nH]c2ccccc2n1C1CCN(Cc2ccc(-c3[nH]c4cc5ncnc5cc4nc3-c3ccccc3)cc2)CC1,cell-free assay,,,0.5 µM,remaining signal,102%
COc1ncccc1-c1cnn2ccc(N3CCN(C(=O)OC(C)C)CC3)nc12,binding,,competition with immobilised ligand,1 µM,remaining binding,100%
Nc1ncc(-c2nc(N3CCOCC3)nc(N3CCOCC3)n2)c(C(F)F)n1,binding,,competition with immobilised ligand,10 µM,remaining binding,90%
COc1cc(Nc2ncc(F)c(Nc3ccc4c(n3)NC(=O)C(C)(C)O4)n2)cc(OC)c1OC,binding,,competition with immobilised ligand,10 µM,inhibition,99%
Cn1cc(-c2cc(F)cc(N3CCn4c(cc5c4CCCC5)C3=O)c2CO)cc(Nc2ccc(N3CCN(C4COC4)CC3)cn2)c1=O,enzyme activity,inhibitor,,0.1 µM,inhibition,9%
Cc1nn(C)cc1-c1nc2c(N3CCN(Cc4ccc(Cl)cc4)CC3)c(Cl)cnc2[nH]1,binding,,competition with immobilised ligand,1 µM,remaining binding,29%
Cn1cc(-c2cccc(N3CCc4c(sc5c4CC(C)(C)C5)C3=O)c2CO)cc(Nc2ccncn2)c1=O,enzyme activity,inhibitor,,1 µM,inhibition,3%
CC(C)(C)c1cc(C=C(C#N)C#N)cc(Br)c1O,enzyme activity,inhibitor,,0.5 µM,remaining activity,103%
